The values that follow come from article PMC11248911 (RSC Advances, 2024).

Like-named read-outs stand apart in the source and are kept apart here.

In assay [1] the test system is MCF-7 human cancer cell line. Put plainly: In vitro antiproliferative activity, LDH release assay, MCF-7. The assay is classed as cell-based. The note with it: for IC50: Homo sapiens. The gist of the method: (§1)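 Cells were grown in RPMI-1640 with 10% heat-inactivated FBS and penicillin/streptomycin at 37 °C, 5% CO2. Seeded at 2 × 10^5 cells per well, grown 18 h, then treated with a concentration series for 48 h. LDH in supernatant and in 6% Triton X-100 lysate was read kinetically for 1 min at 340 nm, using pH 7.5 phosphate buffer with 4.6 mM pyruvate and β-NADH. Release was taken as % of total; IC50 by probit, thrice in triplicate.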

The next assay concerns MMP9. Put plainly: In vitro MMP9 inhibition assay. The assay is classed as biochemical, human. Conditions: biomarker for invasion. In a few lines: (§2)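 Enzyme activity kits were run per manufacturer's instructions. Experiments were done in triplicate (n = 3) and reported as mean ± SD. IC50s were derived by probit analysis.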
In a further assay the target is aminopeptidase N (APN) (Homo sapiens, UniProt P15144). Put plainly: In vitro APN inhibition assay. The format is biochemical. In a few lines: as §2
Assay [2] deals with MCF-7 cells. Put plainly: Cell cycle analysis by flow cytometry. The format is cell-based, human. The note with it: MCF-7, 48 h. For orientation: In flow cytometry, cells or beads pass a laser one at a time.
In assay [3] the test system is MCF-7 cells. Put plainly: Wound healing. The format is cell-based, human. Conditions: control cells 97.03%.
The test system of the next assay is VEGFR2. The assay is classed as biochemical, human. Conditions: biomarker for angiogenesis.
Assay [4] relates to normal human skin fibroblast (BJ-1) cell line. Put plainly: In vitro antiproliferative activity, LDH release assay, BJ-1 normal cells. The assay is classed as cell-based. Conditions: 48 h, read-out: BJ-1 IC50. The gist of the method: as §1
Assay [5] relates to MCF-7 cells. Put plainly: Apoptosis assay, Annexin-V/FITC and PI flow cytometry. The format is cell-based, human. Conditions: MCF-7, 48 h.
The mark [6] stands for this setting: MCF7, 48 h, read-out: MCF-7 IC50.
Setting [7] is: MCF7, read-out: MCF-7 Experimental activity (pIC50) (converted).

aminopeptidase N (APN), sequence (P15144 whole entry): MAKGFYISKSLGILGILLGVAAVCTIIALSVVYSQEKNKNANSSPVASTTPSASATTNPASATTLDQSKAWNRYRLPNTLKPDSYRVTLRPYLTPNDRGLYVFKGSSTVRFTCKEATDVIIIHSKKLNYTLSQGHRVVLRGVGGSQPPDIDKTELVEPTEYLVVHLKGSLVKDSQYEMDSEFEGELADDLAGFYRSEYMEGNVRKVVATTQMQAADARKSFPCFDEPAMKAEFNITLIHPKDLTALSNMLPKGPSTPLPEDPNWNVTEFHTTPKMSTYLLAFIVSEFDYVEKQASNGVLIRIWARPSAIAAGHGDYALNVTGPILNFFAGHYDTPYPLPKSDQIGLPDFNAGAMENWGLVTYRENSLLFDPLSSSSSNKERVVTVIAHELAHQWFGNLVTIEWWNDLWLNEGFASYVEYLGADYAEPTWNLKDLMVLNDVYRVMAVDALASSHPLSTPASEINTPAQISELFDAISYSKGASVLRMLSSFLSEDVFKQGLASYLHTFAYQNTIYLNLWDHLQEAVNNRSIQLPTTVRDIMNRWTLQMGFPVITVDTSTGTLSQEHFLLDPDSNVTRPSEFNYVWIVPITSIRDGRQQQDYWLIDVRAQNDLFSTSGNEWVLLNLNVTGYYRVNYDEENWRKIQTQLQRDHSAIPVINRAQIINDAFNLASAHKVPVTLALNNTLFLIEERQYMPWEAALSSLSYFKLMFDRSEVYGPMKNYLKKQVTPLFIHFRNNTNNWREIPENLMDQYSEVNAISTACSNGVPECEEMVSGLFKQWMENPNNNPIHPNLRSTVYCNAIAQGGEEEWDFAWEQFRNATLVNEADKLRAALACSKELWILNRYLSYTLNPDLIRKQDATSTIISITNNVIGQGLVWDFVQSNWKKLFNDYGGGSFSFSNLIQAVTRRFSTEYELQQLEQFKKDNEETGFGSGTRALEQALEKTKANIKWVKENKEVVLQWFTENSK

With `CC1=NN(C2=NC(=O)C(C)S2)C(c2ccccc2)C1` (stereo not shown) [Compound 15, 2-(4,5-Dihydro-3-methyl-5-phenylpyrazol-1-yl)-5-methylthiazol-4(5H)-one], the figures for the IC50 in assay [1] (setting [6]) and in assay [1] (setting [7]) were 8.6 ± 0.3 µM and 8.6 µM, respectively.
`CC1=NN(C2=NC(=O)C(=Cc3ccc(F)cc3)S2)C(c2ccccc2)C1` (stereo not shown) [Compound 16, 5-(4-Fluorobenzylidene)-2-(4,5-dihydro-3-methyl-5-phenylpyrazol-1-yl)thiazol-4(5H)-one]: the IC50 in assay [1] (setting [6]) is 6.6 ± 0.2 µM; in assay [1] (setting [7]), 6.6 µM.
Take `CC1=NN(c2nc(-c3ccc(F)cc3)cs2)C(c2ccccc2)C1` (stereo not shown) [Compound 11, 1-(4-(4-Fluorophenyl)thiazol-2-yl)-4,5-dihydro-3-methyl-5-phenyl-1H-pyrazole]: the IC50 is 6.9 ± 0.2 µM in assay [1] (setting [6]) and 6.9 µM in assay [1] (setting [7]).
For the compound `O=c1c(O)c(-c2ccc(O)c(O)c2)oc2cc(O)cc(O)c12` [quercetin, reference compound], the “MMP9 inhibition pIC50” value with MMP9 came to 6.7.
For the compound `COc1ccc(C=C2SC(N3N=C(C)CC3c3ccccc3)=NC2=O)cc1OC` (stereo not shown) [Compound 19, 5-(3,4-Dimethoxybenzylidene)-2-(4,5-dihydro-3-methyl-5-phenylpyrazol-1-yl)thiazol-4(5H)-one], the IC50 was 7.5 ± 0.2 µM in assay [1] (setting [6]) and 7.5 µM in assay [1] (setting [7]).
In the case of `CC1=NN(c2nc(-c3ccc(Cl)cc3Cl)cs2)C(c2ccccc2)C1` (stereo not shown) [Compound 13, 1-(4-(2,4-Dichlorophenyl)thiazol-2-yl)-4,5-dihydro-3-methyl-5-phenyl-1H-pyrazole], the IC50 in assay [1] (setting [6]) is 6.7 ± 0.2 µM; in assay [1] (setting [7]), 6.7 µM.
For the compound `CC1=NN(C(=S)NCc2ccccc2)C(c2ccccc2)C1` (stereo not shown) [Compound 9, N-Benzyl-4,5-dihydro-3-methyl-5-phenylpyrazole-1-carbothioamide], the IC50 was 7 ± 0.3 µM in assay [1] (setting [6]) and 7 µM in assay [1] (setting [7]).
Take `CC1=NN(c2nc(-c3ccccc3)cs2)C(c2ccccc2)C1` (stereo not shown) [Compound 10, 4,5-Dihydro-3-methyl-5-phenyl-1-(4-phenylthiazol-2-yl)-1H-pyrazole]: the IC50 was 7.6 ± 0.3 µM in assay [1] (setting [6]) and 7.6 µM in assay [1] (setting [7]).
On to `COc1ccc(C=C2SC(N3N=C(C)CC3c3ccccc3)=NC2=O)cc1` (stereo not shown) [Compound 17, 5-(4-Methoxybenzylidene)-2-(4,5-dihydro-3-methyl-5-phenylpyrazol-1-yl)thiazol-4(5H)-one], for which the figures for the IC50 in assay [1] (setting [6]) and in assay [1] (setting [7]) were 7 ± 0.3 µM and 7 µM, respectively.
Regarding `CC1=NN(C(=S)Nc2ccccc2)C(c2ccccc2)C1` (stereo not shown) [Compound 8, 4,5-Dihydro-3-methyl-N,5-diphenylpyrazole-1-carbothioamide], the IC50 is 15.8 µM against aminopeptidase N (APN), 6.2 ± 0.2 µM in assay [1] (setting [6]), 6.2 µM in assay [1] (setting [7]) and 29.1 ± 2.3 µM in assay [4]. In the assay on MCF-7 cells [2] (control 24.79%), the “cell population in S phase” value stood at 23.02%. The “cell population in G0/G1 phase” value with MCF-7 cells [2] (control 65.02%) was found to be 72.11%. Besides, the “percentage closure of the wound gap” value in the assay with MCF-7 cells [3] is on record as 57.77%. The “VEGFR2 inhibition pIC50” value in the assay with VEGFR2 came to 6.7. Further, the “selectivity index (SI)” value in assay [1] (BJ-1 versus MCF-7) came out at 4.7. This compound had a late apoptosis in the assay with MCF-7 cells [5] (control 0.15%) of 17.11%. The same compound came in with an early apoptosis in the assay with MCF-7 cells [5] (control 0.37%) of 11.52%. Further, in the assay on MCF-7 cells [5] (control 1.95%), the “total MCF-7 cell death” value is given as 32.91%. Further, in the assay with MMP9, the “MMP9 inhibition pIC50” value is 6.4.
With `CC1=NN(c2c(Cl)cc(Cl)cc2Cl)C(c2ccccc2)C1` (stereo not shown) [Compound 4, 1-(2,4,6-Trichlorophenyl)-4,5-dihydro-3-methyl-5-phenyl-1H-pyrazole], the results for the IC50 in assay [1] (setting [6]) and in assay [1] (setting [7]) were 8.1 ± 0.5 µM and 8.1 µM, respectively.
Take `CC1=NN(c2ccccc2Cl)C(c2ccccc2)C1` (stereo not shown) [Compound 3, 1-(2-Chlorophenyl)-4,5-dihydro-3-methyl-5-phenyl-1H-pyrazole]: the figures for the IC50 in assay [1] (setting [6]) and in assay [1] (setting [7]) were 8.8 ± 0.5 µM and 8.8 µM, respectively.
Regarding `COc1ccc(-c2csc(N3N=C(C)CC3c3ccccc3)n2)cc1` (stereo not shown) [Compound 12, 4,5-Dihydro-1-(4-(4-methoxyphenyl)thiazol-2-yl)-3-methyl-5-phenyl-1H-pyrazole], the IC50 in assay [1] (setting [6]) was 7.1 ± 0.2 µM; in assay [1] (setting [7]), 7.1 µM.
On to `CCNC(=S)N1N=C(C)CC1c1ccccc1` (stereo not shown) [Compound 7, N-Ethyl-4,5-dihydro-3-methyl-5-phenylpyrazole-1-carbothioamide], for which the IC50 is 5.8 ± 0.2 µM in assay [1] (setting [6]), 5.8 µM in assay [1] (setting [7]) and 18.7 ± 1.5 µM in assay [4].
For `CNC(=S)N1N=C(C)CC1c1ccccc1` (stereo not shown) [Compound 6, 4,5-Dihydro-N,3-dimethyl-5-phenylpyrazole-1-carbothioamide], the IC50 in assay [1] (setting [6]) is 6.4 ± 0.3 µM; in assay [1] (setting [7]) it was 6.4 µM; in assay [4], 18.2 ± 1.5 µM.
Take `CC1=NN(C2=NC(=O)C(=Cc3ccc(Cl)cc3Cl)S2)C(c2ccccc2)C1` (stereo not shown) [Compound 18, 5-(2,4-Dichlorobenzylidene)-2-(4,5-dihydro-3-methyl-5-phenylpyrazol-1-yl)thiazol-4(5H)-one]: the figures for the IC50 in assay [1] (setting [6]) and in assay [1] (setting [7]) were 6.9 ± 0.2 µM and 6.9 µM, respectively.
For the compound `COc1cccc2c1C(=O)c1c(O)c3c(c(O)c1C2=O)C[C@@](O)(C(=O)CO)C[C@@H]3O[C@H]1C[C@H](N)[C@H](O)[C@H](C)O1` [Doxorubicin, reference compound], the IC50 is 4.9 ± 0.3 µM in assay [1] (setting [6]) and 12.9 ± 1.3 µM in assay [4].
